Test results as given in ChEMBL document CHEMBL4304827, “Design, synthesis and evaluation of structurally diverse chrysin-chromene-spirooxindole hybrids as anticancer agents” (Bioorg Med Chem, 2019).

Test system: A549
Assay: Inhibition of colony formation in human A549 cells cultured in plate assessed as decrease in size and number of colonies formed incubated for 10 days by crystal violet staining based fluorescence microscopy
Type: functional, cell-based
Method in brief: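 Log-phase A549 cells were seeded at 1 × 10^3/well and cultured 24 h. Medium containing various concentrations was added and cells were grown 10 days. Colonies were fixed in 4% paraformaldehyde for 30 min, stained with 0.1% crystal violet and imaged by microscopy. Colony percentage was calculated relative to control colonies. Mean ± SD, ≥3 experiments.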

SMILES: CN1C(=O)C2(C(C#N)=C(N)Oc3cc4oc(-c5ccccc5)cc(=O)c4c(O)c32)c2cc(Br)ccc21 (stereo unspecified)
- inhibition: Dose-dependent effect
